According to ChEMBL document CHEMBL1151448, “Comparative antianaerobic activities of doripenem determined by MIC and time-kill analysis” (2008):
≈ marks a conversion by molar mass, not a printed value.

Columns and labels:
Type in all cases: functional
Clostridioides difficile = test: Antimicrobial activity against Clostridium difficile isolated from intra-abdominal infection and pelvic inflammatory disease patients after 48 hrs by agar dilution method
Procedure, shortened: (§1)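 CLSI agar dilution on brucella blood agar supplemented with laked sheep blood, hemin and vitamin K. Inocula of about 1 × 10^5 CFU/spot were applied by Steers replicator, and plates were incubated 48 h at 35°C in an anaerobic glove box. MIC was the concentration giving marked growth reduction versus the anaerobic control plate. QC strains were included each run, and β-lactamase was detected by Cefinase disk.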

[1] = tested on: Prevotella melaninogenica; test: Antimicrobial activity against beta lactamase-positive Prevotella melaninogenica isolated from intra-abdominal infection and pelvic inflammatory disease patients after 48 hrs by agar dilution method; procedure, shortened: as §1
Clostridium perfringens [2] = test: Antimicrobial activity against Clostridium perfringens isolated from intra-abdominal infection and pelvic inflammatory disease patients after 48 hrs by time kill analysis
Procedure, shortened: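 Macrodilution in prereduced brucella broth with 5% laked horse blood cells, 5 μg/ml hemin and 1 μg/ml vitamin K1. Final inoculum 10^6 to 10^7 CFU/ml, prepared inside the anaerobe chamber. Vials incubated 48 h at 35°C in a shaking water bath. MIC read by inspecting the time-kill tubes, alongside an antibiotic-free growth control.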

[Clostridium] innocuum = Antimicrobial activity against Clostridium innocuum isolated from intra-abdominal infection and pelvic inflammatory disease patients after 48 hrs by agar dilution method; procedure, shortened: as §1
Porphyromonas levii = test: Antimicrobial activity against Porphyromonas levii isolated from intra-abdominal infection and pelvic inflammatory disease patients after 48 hrs by agar dilution method; procedure, shortened: as §1
Finegoldia magna [3] = test: Antimicrobial activity against Finegoldia magna isolated from intra-abdominal infection and pelvic inflammatory disease patients after 48 hrs by agar dilution method; procedure, shortened: as §1
Prevotella nigrescens = test: Antimicrobial activity against beta lactamase-positive Prevotella nigrescens isolated from intra-abdominal infection and pelvic inflammatory disease patients after 48 hrs by agar dilution method; procedure, shortened: as §1
Clostridium cadaveris = test: Antimicrobial activity against Clostridium cadaveris isolated from intra-abdominal infection and pelvic inflammatory disease patients after 48 hrs by agar dilution method; procedure, shortened: as §1
[4] = tested on: Peptostreptococcus anaerobius; test: Antimicrobial activity against Peptostreptococcus anaerobius isolated from intra-abdominal infection and pelvic inflammatory disease patients after 48 hrs by agar dilution method; procedure, shortened: as §1
[5] = tested on: Paeniclostridium sordellii; test: Antimicrobial activity against Clostridium sordellii isolated from intra-abdominal infection and pelvic inflammatory disease patients after 48 hrs by agar dilution method; conditions: Paraclostridium sordellii; procedure, shortened: as §1
[6] = tested on: Clostridium paraputrificum; test: Antimicrobial activity against Clostridium paraputrificum isolated from intra-abdominal infection and pelvic inflammatory disease patients after 48 hrs by agar dilution method; procedure, shortened: as §1
Prevotella buccae = test: Antimicrobial activity against beta lactamase-positive Prevotella buccae isolated from intra-abdominal infection and pelvic inflammatory disease patients after 48 hrs by agar dilution method; conditions: Segatella buccae; procedure, shortened: as §1
Fusobacterium mortiferum = test: Antimicrobial activity against beta lactamase-positive Fusobacterium mortiferum isolated from intra-abdominal infection and pelvic inflammatory disease patients after 48 hrs by agar dilution method; procedure, shortened: as §1
Clostridium perfringens [7] = test: Antimicrobial activity against Clostridium perfringens isolated from intra-abdominal infection and pelvic inflammatory disease patients after 48 hrs by agar dilution method
Procedure, shortened: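 CLSI agar dilution on brucella blood agar supplemented with laked sheep blood, hemin and vitamin K. Inoculum about 1 × 10^5 CFU/spot, applied by Steers replicator. Plates incubated 48 h at 35°C in an anaerobic glove box. MIC is the concentration giving marked growth reduction versus the anaerobic control plate. Standard QC strains included in each run.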

Anaerococcus prevotii = test: Antimicrobial activity against Anaerococcus prevotii isolated from intra-abdominal infection and pelvic inflammatory disease patients after 48 hrs by agar dilution method; procedure, shortened: as §1
Bacteroides fragilis [8] = test: Antimicrobial activity against beta lactamase-positive Bacteroides fragilis isolated from intra-abdominal infection and pelvic inflammatory disease patients after 48 hrs by time kill analysis
Procedure, shortened: (§2)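 The MIC was read by inspecting macrodilution time-kill tubes. Vials held prereduced brucella broth with 5% laked horse blood cells, hemin 5 μg/ml and vitamin K1 1 μg/ml. Final inoculum was 10^6–10^7 CFU/ml, prepared inside the anaerobe chamber. Vials were incubated 48 h at 35°C in a shaking water bath.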

Prevotella intermedia [9] = test: Antimicrobial activity against beta lactamase-positive Prevotella intermedia isolated from intra-abdominal infection and pelvic inflammatory disease patients after 48 hrs by time kill analysis; procedure, shortened: as §2
[10] = tested on: Porphyromonas asaccharolytica; test: Antimicrobial activity against Porphyromonas asaccharolyticus isolated from intra-abdominal infection and pelvic inflammatory disease patients after 48 hrs by agar dilution method; procedure, shortened: as §1
Phocaeicola vulgatus = test: Antimicrobial activity against beta lactamase-positive Bacteroides vulgatus isolated from intra-abdominal infection and pelvic inflammatory disease patients after 48 hrs by agar dilution method; procedure, shortened: as §1
Prevotella disiens = test: Antimicrobial activity against beta lactamase-positive Prevotella disiens isolated from intra-abdominal infection and pelvic inflammatory disease patients after 48 hrs by agar dilution method; procedure, shortened: as §1
Parvimonas micra = test: Antimicrobial activity against Micromonas micros isolated from intra-abdominal infection and pelvic inflammatory disease patients after 48 hrs by agar dilution method; procedure, shortened: as §1
Prevotella intermedia [11] = test: Antimicrobial activity against beta lactamase-positive Prevotella intermedia isolated from intra-abdominal infection and pelvic inflammatory disease patients after 48 hrs by agar dilution method; procedure, shortened: as §1
Fusobacterium nucleatum [12] = test: Antimicrobial activity against beta lactamase-positive Fusobacterium nucleatum isolated from intra-abdominal infection and pelvic inflammatory disease patients after 48 hrs by time kill analysis; procedure, shortened: as §2
[13] = tested on: Parabacteroides distasonis; test: Antimicrobial activity against beta lactamase-positive Bacteroides distasonis isolated from intra-abdominal infection and pelvic inflammatory disease patients after 48 hrs by agar dilution method; procedure, shortened: as §1
Anaerococcus tetradius = test: Antimicrobial activity against Anaerococcus tetradius isolated from intra-abdominal infection and pelvic inflammatory disease patients after 48 hrs by agar dilution method; procedure, shortened: as §1
Porphyromonas gingivalis = test: Antimicrobial activity against Porphyromonas gingivalis isolated from intra-abdominal infection and pelvic inflammatory disease patients after 48 hrs by agar dilution method; procedure, shortened: as §1
Bacteroides ovatus = test: Antimicrobial activity against beta lactamase-positive Bacteroides ovatus isolated from intra-abdominal infection and pelvic inflammatory disease patients after 48 hrs by agar dilution method; procedure, shortened: as §1
Fusobacterium nucleatum [14] = test: Antimicrobial activity against beta lactamase-positive Fusobacterium nucleatum isolated from intra-abdominal infection and pelvic inflammatory disease patients after 48 hrs by agar dilution method; procedure, shortened: as §1
[15] = tested on: Fusobacterium necrophorum; test: Antimicrobial activity against Fusobacterium necrophorum isolated from intra-abdominal infection and pelvic inflammatory disease patients after 48 hrs by agar dilution method; procedure, shortened: as §1
[16] = tested on: Peptoniphilus asaccharolyticus; test: Antimicrobial activity against Peptoniphilus asaccharolyticus isolated from intra-abdominal infection and pelvic inflammatory disease patients after 48 hrs by agar dilution method; procedure, shortened: as §1
Finegoldia magna [17] = test: Antimicrobial activity against beta lactamase-positive Finegoldia magna isolated from intra-abdominal infection and pelvic inflammatory disease patients after 48 hrs by time kill analysis; procedure, shortened: as §2
Prevotella corporis = test: Antimicrobial activity against beta lactamase-positive Prevotella corporis isolated from intra-abdominal infection and pelvic inflammatory disease patients after 48 hrs by agar dilution method; procedure, shortened: as §1
Prevotella bivia = test: Antimicrobial activity against beta lactamase-positive Prevotella bivia isolated from intra-abdominal infection and pelvic inflammatory disease patients after 48 hrs by agar dilution method; procedure, shortened: as §1
[18] = tested on: Paraclostridium bifermentans; test: Antimicrobial activity against Clostridium bifermentans isolated from intra-abdominal infection and pelvic inflammatory disease patients after 48 hrs by agar dilution method; procedure, shortened: as §1
[19] = tested on: Bacteroides thetaiotaomicron; test: Antimicrobial activity against beta lactamase-positive Bacteroides thetaiotaomicron isolated from intra-abdominal infection and pelvic inflammatory disease patients after 48 hrs by agar dilution method; procedure, shortened: as §1
Prevotella denticola = test: Antimicrobial activity against beta lactamase-positive Prevotella denticola isolated from intra-abdominal infection and pelvic inflammatory disease patients after 48 hrs by agar dilution method; procedure, shortened: as §1
Bacteroides fragilis [20] = test: Antimicrobial activity against beta lactamase-positive Bacteroides fragilis isolated from intra-abdominal infection and pelvic inflammatory disease patients after 48 hrs by agar dilution method; procedure, shortened: as §1
Thomasclavelia ramosa = test: Antimicrobial activity against Clostridium ramosum isolated from intra-abdominal infection and pelvic inflammatory disease patients after 48 hrs by agar dilution method; procedure, shortened: as §1
[21] = tested on: Enterocloster clostridioformis; test: Antimicrobial activity against Clostridium clostridioforme isolated from intra-abdominal infection and pelvic inflammatory disease patients after 48 hrs by agar dilution method; procedure, shortened: as §1
Fusobacterium varium = test: Antimicrobial activity against Fusobacterium varium isolated from intra-abdominal infection and pelvic inflammatory disease patients after 48 hrs by agar dilution method; procedure, shortened: as §1

`CO/N=C(\C(=O)N[C@@H]1C(=O)N2C(C(=O)O)=C(CSc3nc(=O)c(O)nn3C)CS[C@H]12)c1csc(N)n1` [CEFTRIAXONE] was tested, and the MIC50 (Clostridioides difficile) was 64 µg/mL (≈ 115 µM), the MIC90 (Clostridioides difficile) was 64 µg/mL (≈ 115 µM) and the MIC50 [1] was 4 µg/mL (≈ 7.21 µM). The MIC90 [1] was 16 µg/mL (≈ 28.9 µM), the MIC (Clostridium perfringens [2]) was 2 µg/mL (≈ 3.61 µM) and the MIC50 ([Clostridium] innocuum) was 16 µg/mL (≈ 28.9 µM). For the same compound, the MIC (Porphyromonas levii) was no more than 0.125 µg/mL, the MIC50 (Finegoldia magna [3]) was 8 µg/mL (≈ 14.4 µM) and the MIC90 (Finegoldia magna [3]) was 8 µg/mL (≈ 14.4 µM). For the same compound, the MIC50 (Prevotella nigrescens) was 4 µg/mL (≈ 7.21 µM), the MIC90 (Prevotella nigrescens) was 16 µg/mL (≈ 28.9 µM) and the MIC (Clostridium cadaveris) was 4 µg/mL (≈ 7.21 µM). The MIC [4] was 0.5 µg/mL (≈ 0.902 µM), the MIC50 [4] was 0.5 µg/mL (≈ 0.902 µM) and the MIC90 [4] was 16 µg/mL (≈ 28.9 µM). The MIC [5] was 0.25 µg/mL (≈ 0.451 µM), the MIC [6] was 4 µg/mL (≈ 7.21 µM) and the MIC50 (Prevotella buccae) was 0.25 µg/mL (≈ 0.451 µM). The MIC90 (Prevotella buccae) was 4 µg/mL (≈ 7.21 µM), the MIC50 (Fusobacterium mortiferum) was 0.25 µg/mL (≈ 0.451 µM) and the MIC90 (Fusobacterium mortiferum) was no less than 128 µg/mL. It also gave an MIC50 (Clostridium perfringens [7]) of 2 µg/mL (≈ 3.61 µM), an MIC90 (Clostridium perfringens [7]) of 4 µg/mL (≈ 7.21 µM) and an MIC (Anaerococcus prevotii) of no more than 0.125 µg/mL. The MIC (Bacteroides fragilis [8]) was 0.25 µg/mL (≈ 0.451 µM), the MIC (Prevotella intermedia [9]) was 0.125 µg/mL (≈ 0.225 µM) and the MIC [10] was no more than 0.125 µg/mL. It also gave an MIC50 (Phocaeicola vulgatus) of 16 µg/mL (≈ 28.9 µM), an MIC90 (Phocaeicola vulgatus) greater than 128 µg/mL and an MIC50 (Prevotella disiens) of 2 µg/mL (≈ 3.61 µM). The MIC90 (Prevotella disiens) was 64 µg/mL (≈ 115 µM), the MIC (Parvimonas micra) was no more than 0.125 µg/mL and the MIC50 (Parvimonas micra) was no more than 0.125 µg/mL. For the same compound, the MIC90 (Parvimonas micra) was 1 µg/mL (≈ 1.8 µM), the MIC50 (Prevotella intermedia [11]) was 4 µg/mL (≈ 7.21 µM) and the MIC90 (Prevotella intermedia [11]) was 64 µg/mL (≈ 115 µM). It also gave an MIC (Fusobacterium nucleatum [12]) of 0.125 µg/mL (≈ 0.225 µM), an MIC50 [13] of 8 µg/mL (≈ 14.4 µM) and an MIC90 [13] greater than 128 µg/mL. The MIC (Anaerococcus tetradius) was 0.25 µg/mL (≈ 0.451 µM), the MIC50 (Anaerococcus tetradius) was 0.25 µg/mL (≈ 0.451 µM) and the MIC (Porphyromonas gingivalis) was no more than 0.125 µg/mL. The MIC50 (Bacteroides ovatus) was 64 µg/mL (≈ 115 µM), the MIC90 (Bacteroides ovatus) was greater than 128 µg/mL and the MIC50 (Fusobacterium nucleatum [14]) was 0.25 µg/mL (≈ 0.451 µM). For the same compound, the MIC90 (Fusobacterium nucleatum [14]) was 0.5 µg/mL (≈ 0.902 µM), the MIC50 [15] was no more than 0.125 µg/mL and the MIC90 [15] was 0.5 µg/mL (≈ 0.902 µM). For the same compound, the MIC [16] was no more than 0.125 µg/mL, the MIC50 [16] was no more than 0.125 µg/mL and the MIC90 [16] was 1 µg/mL (≈ 1.8 µM). For the same compound, the MIC (Finegoldia magna [17]) was 8 µg/mL (≈ 14.4 µM), the MIC50 (Prevotella corporis) was 4 µg/mL (≈ 7.21 µM) and the MIC90 (Prevotella corporis) was 32 µg/mL (≈ 57.7 µM). The MIC50 (Prevotella bivia) was 8 µg/mL (≈ 14.4 µM), the MIC90 (Prevotella bivia) was 64 µg/mL (≈ 115 µM) and the MIC [18] was 0.25 µg/mL (≈ 0.451 µM). For the same compound, the MIC50 [19] was greater than 128 µg/mL, the MIC90 [19] was greater than 128 µg/mL and the MIC50 (Prevotella denticola) was 4 µg/mL (≈ 7.21 µM). The MIC90 (Prevotella denticola) was 64 µg/mL (≈ 115 µM), the MIC50 (Bacteroides fragilis [20]) was 64 µg/mL (≈ 115 µM) and the MIC90 (Bacteroides fragilis [20]) was greater than 128 µg/mL. It also gave an MIC50 (Thomasclavelia ramosa) of 0.5 µg/mL (≈ 0.902 µM), an MIC [21] of 64 µg/mL (≈ 115 µM) and an MIC50 (Fusobacterium varium) of 4 µg/mL (≈ 7.21 µM). The MIC90 (Fusobacterium varium) was 8 µg/mL (≈ 14.4 µM).
